Measurements of several laboratories.
Each line is one published result; the experiments were not run side by side.

`Nc1ncnc2c1ncn2[C@@H]1O[C@@H]2COP(=O)([S-])O[C@@H]3[C@H](O)[C@@H](COP([O-])(=S)O[C@H]2[C@H]1O)O[C@H]3n1cnc2c(N)ncnc21.[Na+].[Na+]` (some centres unmarked) gave a half-life of 4020 min (chemical stability, HPLC; bovine, serum).
For `COc1ccc(NC(=O)N2CCCCN3[C@H](CN(C)C)[C@H](c4ccc(C#Cc5ccccc5)cc4)[C@@H]3C2)cc1`, the Vd was 29 L/kg (mouse, plasma; intravenous).
`CCCCCCCC(=O)NC[C@H](NC(=O)[C@H](CO)NC(=O)CN)C(=O)N[C@@H](Cc1ccccc1)C(=O)N[C@@H](CC(C)C)C(=O)N[C@@H](CO)C(=O)N1CCC[C@H]1C(=O)N[C@@H](CCC(=O)O)C(=O)O` has a compound remaining of 100% (chemical stability; PBS; 1 mM, 24 h, pH 7.4).
The Vd of `Cc1nonc1Cn1nnc2c(N3CC[C@H](O)C3)nc(C(C)(C)C)nc21` is reported as 4.1 L/kg (C57BL/6 mouse, plasma; intravenous).
`COc1cc(C(=O)NC2CCN(C)CC2)c(F)cc1Nc1ncc(C(F)(F)F)c(Oc2cccc3c2C(=O)N(C)C3)n1` gave a half-life of 1670 min (human, plasma; oral, 25 mg, multiple doses, once daily, patients).
For `N=C(N)NCCC[C@@H](NC(=O)[C@@H](N)Cc1ccccc1)C(=O)N[C@@H](Cc1ccccc1)C(=O)N[C@@H](CCCCN)C(N)=O`, the half-life was 240 min (human, plasma; subcutaneous, 25 mg, multiple doses, once daily, patients).
`CN[C@H](CC(C)C)C(=O)N[C@H]1C(=O)N[C@@H](CC(N)=O)C(=O)N[C@H]2C(=O)NC3C(=O)N[C@H](C(=O)N[C@H](C(=O)NCCC[N+](C)(C)C)c4cc(O)cc(O)c4-c4cc3ccc4O)[C@H](O)c3ccc(c(Cl)c3)Oc3cc2cc(c3OC2OC(CO)C(O)[C@H](O)[C@@H]2O[C@H]2CC(C)(NCc3ccc(-c4ccc(Cl)cc4)cc3)[C@H](O)[C@H](C)O2)Oc2ccc(cc2Cl)[C@H]1O` (some centres unmarked) has a Vd of 1.25 L/kg (mouse, plasma; intravenous, 10 mg/kg).
The half-life of `CC(=C/C=C/C(C)=C/C(=O)O)/C=C1\CCCc2ccccc21` is reported as 346 min (human, plasma; oral, 10 mg, single dose, fasted, healthy volunteers).
The Vd of `Cc1nc([C@@](C)(CC2CC2)NC(=O)c2cc(OCC(F)(F)F)c(C3CC3)cn2)no1` is reported as 4 L/kg (C57BL/6 mouse, plasma; intravenous).
The Vd of `CCN(CC)CCCC[C@H](NC(=O)[C@H](CC(C)C)NC(=O)[C@H](C)NC(=O)[C@H](Cc1ccccc1)NC(=O)c1ccc(C(C)(C)C)cc1)C(=O)N[C@@H](CO)C(=O)OC` is reported as 0.19 L/kg (male Swiss mouse, blood; intravenous, 3 mg/kg).
With `C=CCNc1c(O)cc2c(O)c1C[C@@H](C)C[C@H](OC)[C@H](O)[C@@H](C)/C=C(\C)[C@H](OC(N)=O)[C@@H](OC)/C=C\C=C(/C)C(=O)N2` the half-life was 136 min (human, plasma; intravenous, 400 mg/m², patients, infusion).
